The conditions of data set [1]: cited from earlier work.
The conditions of data set [2]: up to 3 hours post radiotracer administration; ref Nishii et al., 2011; cited from earlier work.
The nature of data set [3]: Radioactivity and radiolabeled metabolites in blood plasma. The format is in vivo, rhesus macaques. In a few lines: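 Macaques received atropine and ketamine i.m., then isoflurane 1–3% in oxygen. Tracer was given i.v. via saphenous vein, and venous blood (0.5 mL) was drawn at 0, 1, 2, 3, 5, 10 and 30 min. Whole blood and plasma were gamma counted. Heparinized plasma was extracted with 3 volumes acetonitrile and run on radio-HPLC. Parent and metabolite fractions came from peak areas, expressed as %ID/mL.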

The nature of data set [4]: Dynamic PET/CT/MRI of the brain with compartmental pharmacokinetic modeling. The format is in vivo, rhesus macaques. Particulars: for k1 (influx rate constant) / k2 (efflux rate constant) / k3 rate constant: baseline. The method, boiled down: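 Four rhesus macaques (2 male, 2 female): atropine 0.04 mg/kg i.m., ketamine 10–15 mg/kg i.m., isoflurane 1–3% in oxygen; i.v. tracer via saphenous vein. Baseline dynamic PET with the 18F-labelled HDAC substrate and, separately, its 18F-labelled cleavage product. Carotid-derived plasma input was corrected by plasma-to-blood ratio and radio-HPLC metabolite fractions. Rate constants came from two-input, three-tissue-compartment fitting of regional brain time-activity curves.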

The next data set concerns HDAC class IIa enzymes. As to the kind of experiment: SAHA-mediated dose-dependent inhibition of [18F]FAHA accumulation in the brain. Conditions: pretreatment with increasing doses of SAHA; blood plasma. It is filed as in vivo, rhesus macaques.
For data set [5] the following is noted: at 30 min after the radiotracer administration; ref Nishii R, 2007; cited from earlier work.
For a further data set, the system named is class IIa HDACs. It is filed as biochemical. Particulars: non-radiolabeled FAHA; 10 ng enzyme, 30 min at 30°C.
Where [6] appears, read: ref Hendricks, et al 2011, Zeglis.

The values that follow come from publication PMC3540799 (NeuroImage, 2012).

Read-outs that look alike come from different tables or passages of the source.

Take `O=C(CCCCCCC(=O)Nc1ccc([18F])cc1)NO` [[^18F]SAHA, [^18F]suberoylanilide hydroxamic acid]: in data set [1] (setting [6]), the “accumulation in the brain (PET)” value was “did not accumulate in the brain” and the “washout from the brain” value is given as “excessive washout”.

Regarding `Nc1ccccc1NC(=O)c1ccc(CN[11C](=O)OCc2cccnc2)cc1` [[^11C]MS-275], in data set [1] (ref Hooker, et al 2010), the “accumulation in the brain (PET)” value was “did not accumulate in the brain” and the “blood-brain barrier (BBB) permeability” value is recorded as “poor”.

Take `O=C(O)C[18F]` [[^18F]FACE, [^18F]fluoroacetate]: in data set [2], the “[18F]fluorocitrate anabolite in blood” value was “not detectable”. Further, the “[18F]fluoride in blood plasma” value in data set [3] (30 min post [18F]FACE administration) is listed as < 2 % of total radioactivity. Also, the “Partition of [18F]FACE-derived radioactivity in blood between RBCs and plasma” value in data set [3] (rhesus monkey, in vivo) is reported as 70.2±8.4%. The brain-to-muscle concentration ratio in data set [4] (30 min post injection) is given as 0.78±0.28. For the same compound, in data set [4] (30 min post injection), the “whole brain-to-blood concentration ratio” value amounted to 0.55±0.18. Also, the “k1 (influx rate constant)” value in data set [4] (Amygdala) amounted to 0.020 ± 0.035; in data set [4] (Cerebellum), 0.055 ± 0.054; in data set [4] (Hippocampus), 0.021 ± 0.034; in data set [4] (Inferior colliculus), 0.019 ± 0.045; in data set [4] (Nucleus accumbens), 0.056 ± 0.052; in data set [4] (Peri-aqueductal gray) it was 0.021 ± 0.044. Also, the “k1 (influx rate constant)” value in data set [4] (Putamen) is 0.024 ± 0.033; in data set [4] (Temporal cortex) it was 0.016 ± 0.046; in data set [4] (Thalamus), 0.020 ± 0.482; in data set [4] (White matter) it was 0.015 ± 0.019; in data set [4] (Whole brain), 0.045 ± 0.034. Besides, the “k2 (efflux rate constant)” value in data set [4] (Amygdala) is listed as 0.088 ± 0.063; in data set [4] (Cerebellum), 0.202 ± 0.125; in data set [4] (Hippocampus) it was 0.118 ± 0.031; in data set [4] (Inferior colliculus), 0.034 ± 0.024; in data set [4] (Nucleus accumbens), 0.179 ± 0.146; in data set [4] (Peri-aqueductal gray) it was 0.050 ± 0.034. In addition, the “k2 (efflux rate constant)” value stood at 0.059 ± 0.063 in data set [4] (Putamen); 0.037 ± 0.014 in data set [4] (Temporal cortex); 0.048 ± 0.067 in data set [4] (Thalamus); 0.089 ± 0.103 in data set [4] (White matter); 0.170 ± 0.145 in data set [4] (Whole brain). For the same compound, the k3 rate constant turned out to be 0.047 ± 0.040 in data set [4] (Amygdala); 0.044 ± 0.066 in data set [4] (Cerebellum); 0.054 ± 0.039 in data set [4] (Hippocampus); 0.022 ± 0.021 in data set [4] (Inferior colliculus); 0.025 ± 0.034 in data set [4] (Nucleus accumbens); 0.026 ± 0.023 in data set [4] (Peri-aqueductal gray). Besides, the k3 rate constant in data set [4] (Putamen) is 0.026 ± 0.031; in data set [4] (Temporal cortex) it was 0.033 ± 0.018; in data set [4] (Thalamus), 0.022 ± 0.022; in data set [4] (White matter) it was 0.029 ± 0.022; in data set [4] (Whole brain) it was 0.033 ± 0.065. Besides, the “efflux rate constant k2FACE relative to that of [18F]FAHA” value in data set [4] (fold less than [18F]FAHA) is 4 to 10 fold.

Take `O=C(CCCCCCC(=O)Nc1ccccc1)NO` [SAHA, vorinostat]: the “effect on circulation half-time and AUC of [18F]FAHA” value in the data set with HDAC class IIa enzymes is on record as “dose-dependent log-linear increase”.

As to `O=C(C[18F])NCCCCCC(=O)Nc1ccccc1` [[^18F]FAHA, 6-([^18F]fluoroacetamido)-1-hexanoicanilide], the “accumulation of [18F]FAHA in the brain” value in data set [5] is recorded as “significant accumulation”. Moreover, the “fraction of [18F]FAHA catabolized to [18F]FACE in blood plasma” value in data set [3] (by 30 min post injection) is recorded as “almost all”. For the same compound, the “Kcat values for class IIa HDACs compared with other classes of HDACs” value in the data set on class IIa HDACs is given as “two orders of magnitude higher”. The “k1 (influx rate constant)” value in data set [4] (Amygdala) is 0.512 ± 0.1283; in data set [4] (Cerebellum), 0.645 ± 0.2594; in data set [4] (Hippocampus) it was 0.595 ± 0.071; in data set [4] (Inferior colliculus), 0.706 ± 0.2366; in data set [4] (Nucleus accumbens), 0.626 ± 0.5812; in data set [4] (Peri-aqueductal gray) it was 0.619 ± 0.2961. For the same compound, the “k1 (influx rate constant)” value in data set [4] (Putamen) amounted to 0.708 ± 0.3726; in data set [4] (Temporal cortex), 0.438 ± 0.2453; in data set [4] (Thalamus), 0.765 ± 0.4308; in data set [4] (White matter) it was 0.463 ± 0.2052; in data set [4] (Whole brain) it was 0.424 ± 0.2637. The “k2 (efflux rate constant)” value in data set [4] (Amygdala) is recorded as 0.493 ± 0.118; in data set [4] (Cerebellum) it was 1.001 ± 0.475; in data set [4] (Hippocampus), 0.883 ± 0.738; in data set [4] (Inferior colliculus), 0.644 ± 0.312; in data set [4] (Nucleus accumbens), 1.181 ± 1.6532; in data set [4] (Peri-aqueductal gray), 0.554 ± 0.256. For the same compound, the “k2 (efflux rate constant)” value in data set [4] (Putamen) was found to be 0.731 ± 0.617; in data set [4] (Temporal cortex) it was 0.558 ± 0.2452; in data set [4] (Thalamus), 0.604 ± 0.365; in data set [4] (White matter) it was 0.810 ± 0.269; in data set [4] (Whole brain), 0.611 ± 0.5713. Further, the k3 rate constant was 0.259 ± 0.093 in data set [4] (Amygdala); 0.380 ± 0.279 in data set [4] (Cerebellum); 0.279 ± 0.213 in data set [4] (Hippocampus); 0.267 ± 0.108 in data set [4] (Inferior colliculus); 0.401 ± 0.296 in data set [4] (Nucleus accumbens); 0.236 ± 0.088 in data set [4] (Peri-aqueductal gray). In addition, the k3 rate constant in data set [4] (Putamen) was determined as 0.328 ± 0.079; in data set [4] (Temporal cortex), 0.158 ± 0.056; in data set [4] (Thalamus), 0.192 ± 0.032; in data set [4] (White matter) it was 0.187 ± 0.135; in data set [4] (Whole brain) it was 0.192 ± 0.222. The “whole brain Ki of [18F]FAHA relative to Ki of [18F]FACE” value in data set [4] (whole brain) is “about 50 fold”.
